In assay [1] the test system is Rattus norvegicus. The experiment in a line: Hypolipidemic activity in intact normal CD rat assessed as reduction in serum cholesterol level at 0.39 mmol/kg/day administered through diet for 5 days measured on day 6. It is filed as functional. A digest of the protocol:
(§1)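 Male CD rats, 300–380 g, housed in pairs, 12-h light/dark, free access to food and water. Test agent mixed into ground chow at 0.2%; controls got plain ground chow; 8 rats per group. Body weight and group food intake recorded. Fed 5 days, anesthetized on day 6, blood collected, serum total cholesterol or triglyceride measured. Expressed as % reduction vs concurrent controls, Student's t test p ≤ 0.05.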

Assay [2] addresses T1, 3-hydroxy-3-methylglutaryl-coenzyme A reductase (Rattus norvegicus, UniProt P51639).
T1 sequence (P51639 whole entry): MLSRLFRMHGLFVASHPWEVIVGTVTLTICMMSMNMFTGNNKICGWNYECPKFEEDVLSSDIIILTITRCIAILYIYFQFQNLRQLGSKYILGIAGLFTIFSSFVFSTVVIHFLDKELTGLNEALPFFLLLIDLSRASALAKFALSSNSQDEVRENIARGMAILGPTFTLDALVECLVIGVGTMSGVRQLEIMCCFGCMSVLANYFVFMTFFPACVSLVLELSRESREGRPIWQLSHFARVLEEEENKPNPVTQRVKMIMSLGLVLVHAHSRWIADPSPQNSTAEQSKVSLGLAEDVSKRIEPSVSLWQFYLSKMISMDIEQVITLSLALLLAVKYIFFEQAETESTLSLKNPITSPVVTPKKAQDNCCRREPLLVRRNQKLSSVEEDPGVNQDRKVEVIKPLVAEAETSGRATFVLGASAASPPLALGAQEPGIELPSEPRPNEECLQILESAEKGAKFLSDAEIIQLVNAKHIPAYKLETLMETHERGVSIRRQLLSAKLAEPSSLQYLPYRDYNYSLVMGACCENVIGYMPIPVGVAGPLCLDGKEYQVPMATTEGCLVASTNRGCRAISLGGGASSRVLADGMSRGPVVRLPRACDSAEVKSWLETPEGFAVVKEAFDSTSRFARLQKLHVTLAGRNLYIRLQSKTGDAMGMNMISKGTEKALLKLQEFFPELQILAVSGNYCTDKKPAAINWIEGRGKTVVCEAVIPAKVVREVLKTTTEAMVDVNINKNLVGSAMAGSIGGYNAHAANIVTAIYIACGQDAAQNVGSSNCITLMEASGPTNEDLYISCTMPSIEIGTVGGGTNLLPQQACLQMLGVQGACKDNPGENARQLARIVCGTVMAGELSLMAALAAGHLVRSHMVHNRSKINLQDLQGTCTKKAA
Briefly: Inhibition of HMG-coA reductase in CD rat liver microsomal-cytosol fraction assessed as inhibition of total lipid synthesis using [2-14C]acetate as substrate after 90 mins by scintillation counting analysis. A digest of the protocol: (§2)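 Male CD rats, 150–200 g, housed singly 5 days on chow with 2% DEAE-cellulose, killed by cervical dislocation. Liver microsomal-cytosol fraction as enzyme source, [2-14C]acetate substrate, 90 min at 37 °C. Compounds added in Me2SO, at least four concentrations, duplicates. Lipid extract counted by scintillation (dpm). Heat-inactivated fraction corrects for nonenzymatic incorporation. Fractions are total lipid, nonsaponifiable lipid and fatty acid. IC50 is molar concentration giving 50% inhibition.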

In assay [3] the target is T1, 3-hydroxy-3-methylglutaryl-coenzyme A reductase. Briefly: Inhibition of HMG-coA reductase in CD rat liver microsomal-cytosol fraction assessed as inhibition of nonsaponifiable lipid synthesis using [2-14C]acetate as substrate after 90 mins by scintillation counting analysis. A digest of the protocol:
as §2

Assay [4] concerns Rattus norvegicus. Briefly: Hypolipidemic activity in intact normal CD rat assessed as reduction in serum triglyceride level at 0.39 mmol/kg/day administered through diet for 5 days measured on day 6. It is filed as functional. A digest of the protocol: as §1
The test system of assay [5] is Rattus norvegicus. The experiment in a line: Hypolipidemic activity in intact normal CD rat assessed as reduction in serum cholesterol level at 0.38 mmol/kg/day administered through diet for 5 days measured on day 6. It is filed as functional. A digest of the protocol:
as §1

Assay [6] relates to Rattus norvegicus. The experiment in a line: Hypolipidemic activity in intact normal CD rat assessed as reduction in serum triglyceride level at 0.38 mmol/kg/day administered through diet for 5 days measured on day 6. It is filed as functional. A digest of the protocol:
as §1

Assay [7] relates to Rattus norvegicus. The experiment in a line: Hypolipidemic activity in intact normal CD rat assessed as reduction in serum cholesterol level at 0.51 mmol/kg/day administered through diet for 5 days measured on day 6. It is filed as functional. A digest of the protocol: as §1
For assay [8], the system named is Rattus norvegicus. Briefly: Hypolipidemic activity in intact normal CD rat assessed as reduction in serum triglyceride level at 0.51 mmol/kg/day administered through diet for 5 days measured on day 6. The assay is classed as functional. A digest of the protocol: as §1
Assay [9] deals with Rattus norvegicus. The experiment in a line: Hypolipidemic activity in intact normal CD rat assessed as reduction in serum cholesterol level at 0.43 mmol/kg/day administered through diet for 5 days measured on day 6. It is filed as functional. A digest of the protocol:
as §1

Assay [10] concerns Rattus norvegicus. The experiment in a line: Hypolipidemic activity in intact normal CD rat assessed as reduction in serum triglyceride level at 0.43 mmol/kg/day administered through diet for 5 days measured on day 6. It is filed as functional. A digest of the protocol: as §1
Assay [11] deals with Rattus norvegicus. Briefly: Hypolipidemic activity in intact normal CD rat assessed as reduction in serum triglyceride level at 0.45 mmol/kg/day administered through diet for 5 days measured on day 6. The assay is classed as functional. A digest of the protocol:
as §1

For assay [12], the system named is Rattus norvegicus. The experiment in a line: Hypolipidemic activity in intact normal CD rat assessed as reduction in serum cholesterol level at 0.45 mmol/kg/day administered through diet for 5 days measured on day 6. The assay is classed as functional. A digest of the protocol: as §1
The test system of assay [13] is Rattus norvegicus. Briefly: Hypolipidemic activity in intact normal CD rat assessed as reduction in serum cholesterol level at 0.40 mmol/kg/day administered through diet for 5 days measured on day 6. The assay is classed as functional. A digest of the protocol: as §1
The subject of assay [14] is Rattus norvegicus. The experiment in a line: Hypolipidemic activity in intact normal CD rat assessed as reduction in serum triglyceride level at 0.40 mmol/kg/day administered through diet for 5 days measured on day 6. It is filed as functional. A digest of the protocol:
as §1

For assay [15], the system named is Rattus norvegicus. Briefly: Hypolipidemic activity in intact normal CD rat assessed as reduction in serum cholesterol level at 0.36 mmol/kg/day administered through diet for 5 days measured on day 6. The assay is classed as functional. A digest of the protocol:
as §1

Assay [16] deals with Rattus norvegicus. The experiment in a line: Hypolipidemic activity in intact normal CD rat assessed as reduction in serum triglyceride level at 0.36 mmol/kg/day administered through diet for 5 days measured on day 6. The assay is classed as functional. A digest of the protocol:
as §1

The test system of assay [17] is Rattus norvegicus. The experiment in a line: Hypolipidemic activity in intact normal CD rat assessed as reduction in serum cholesterol level at 0.41 mmol/kg/day administered through diet for 5 days measured on day 6. The assay is classed as functional. A digest of the protocol:
as §1

Assay [18] relates to Rattus norvegicus. Briefly: Hypolipidemic activity in intact normal CD rat assessed as reduction in serum triglyceride level at 0.41 mmol/kg/day administered through diet for 5 days measured on day 6. It is filed as functional. A digest of the protocol: as §1
Assay [19] relates to Rattus norvegicus. The experiment in a line: Hypolipidemic activity in intact normal CD rat assessed as reduction in serum triglyceride level at 0.42 mmol/kg/day administered through diet for 5 days measured on day 6. The assay is classed as functional. A digest of the protocol: as §1
Assay [20] concerns Rattus norvegicus. The experiment in a line: Hypolipidemic activity in intact normal CD rat assessed as reduction in serum cholesterol level at 0.42 mmol/kg/day administered through diet for 5 days measured on day 6. The assay is classed as functional. A digest of the protocol:
as §1

For 14 compounds, inhibition in vivo and IC50 results are on record in ChEMBL document CHEMBL3244254, “Hypolipidemic activity of 5-aryl-3-methylvaleric acid derivatives” (J Med Chem, 1977).

Molecules are shown by their SMILES.

As for `CC(CC(=O)O)CC(=O)c1ccc2c(c1)CCc1ccccc1-2` (stereo unspecified), the results for the inhibition in vivo at 390 µmol/kg in [1] and in assay [4] were 0% and at least 36%, respectively. In addition, the IC50 turned out to be 60 µM in assay [2] and 30 µM in assay [3].

Consider `CC(CC(=O)O)CC(=O)c1ccc(Sc2ccccc2)cc1` (stereo unspecified), for which the values for the IC50 in assay [2] and in [3] were 570 µM and 240 µM, respectively. Besides, the inhibition in vivo at 380 µmol/kg was 16% in assay [5] and at least 36% in assay [6].

On to `CC(C)(Oc1ccc(Cl)cc1)C(=O)O`, for which the IC50 in assay [2] is 630 µM; in assay [3], 860 µM. Further, the inhibition in vivo at 510 µmol/kg in [7] and in assay [8] was 26% each time.

With `CC(CC(=O)O)CC(=O)c1ccc(-c2ccccc2)cc1` (stereo unspecified), the concentration for half-maximal inhibition (IC50) in assay [2] worked out at 180 µM; in [3], 70 µM. Moreover, the figures for the inhibition in vivo at 430 µmol/kg in [9] and in [10] were 26% and 16%, respectively.

In the case of `CC(CCc1ccc2oc3ccccc3c2c1)CC(=O)O` (stereo unspecified), the values for the IC50 in [2] and in assay [3] were 810 µM and 360 µM, respectively. The inhibition in vivo at 430 µmol/kg is 26% in [9] and at least 36% in assay [10].

Consider `CC(CCc1ccc(-c2ccccc2)cc1)CC(=O)O` (stereo unspecified), for which the inhibition in vivo at 450 µmol/kg in assay [11] worked out at 26%; in assay [12], 16%. The 50% inhibitory concentration (IC50) is 20 µM in assay [2] and 2 µM in [3].

Turning to `CC(CCc1ccc(Sc2ccccc2)cc1)CC(=O)O` (stereo unspecified), the IC50 in [2] turned out to be 40 µM; in [3], 20 µM. Moreover, the inhibition in vivo at 400 µmol/kg in [13] was 26%; in [14] it was at least 36%.

Regarding `CC(CCc1ccc2sc3ccccc3c2c1)CC(=O)O` (stereo unspecified), the results for the IC50 in assay [2] and in [3] were 190 µM and 70 µM, respectively. The inhibition in vivo at 430 µmol/kg is 0% in [9] and at least 36% in assay [10].

Consider `CC(CC(=O)O)CC(=O)c1ccc(Oc2ccccc2)cc1` (stereo unspecified), for which the IC50 in assay [2] came to 850 µM; in assay [3], 290 µM. The inhibition in vivo at 400 µmol/kg was 16% in assay [13] and at least 36% in [14].

As to `CC(CCc1ccc2c(c1)-c1ccccc1S2(=O)=O)CC(=O)O` (stereo unspecified), the IC50 in [2] was found to be 50 µM; in [3], 80 µM. In addition, the inhibition in vivo at 360 µmol/kg in [15] was 16%; in [16], at least 36%.

Consider `CC(CC(=O)O)CC(=O)c1ccc2sc3ccccc3c2c1` (stereo unspecified), for which the concentration for half-maximal inhibition (IC50) in assay [2] stood at 310 µM; in assay [3], 160 µM. Further, the inhibition in vivo at 380 µmol/kg in [5] was 16%; in [6], 26%.

As to `CC(CC(=O)O)CC(=O)c1ccc2oc3ccccc3c2c1` (stereo unspecified), the IC50 amounted to 260 µM in assay [2] and 110 µM in assay [3]. Moreover, the inhibition in vivo at 410 µmol/kg in [17] amounted to 0%; in assay [18] it was 26%.

On to `CC(CCc1ccc(Oc2ccccc2)cc1)CC(=O)O` (stereo unspecified), for which the inhibition in vivo at 420 µmol/kg is at least 36% in assay [19] and 26% in assay [20]. Moreover, the figures for the IC50 in [2] and in assay [3] were 30 µM and 20 µM, respectively.

Regarding `CC(CCc1ccc(S(=O)(=O)c2ccccc2)cc1)CC(=O)O` (stereo unspecified), the IC50 in assay [2] worked out at 70 µM; in assay [3], 40 µM. The values for the inhibition in vivo at 360 µmol/kg in assay [15] and in assay [16] were 45% and 60%, respectively.
